Assay [1] can be described thus: nonspecific flux increase, KCNQ1-free cells – parental CHO cells, counter-screen for KCNQ1 potentiator project (AID 493006;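 active = duplicate-averaged activation above buffer control mean plus 5 SD of those controls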;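 for activation: fluorescence ratio of max minus min over baseline after K+ and Tl+ depolarization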). The following applies: parental CHO-K1 cells, FluxOR thallium flux, at 10 µM; active compounds read high. The method in brief:
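Assay system: parental CHO-K1 cells lacking KCNQ1, loaded with FluxOR thallium dye; timing: dye 90 min RT, compound 20 min RT; signal: kinetic thallium-flux fluorescence; repeats: duplicate wells per compound, percent values averaged; benchmarks: buffer and R-L3 controls; reagent: Potassium/thallium depolarization pulse; read-out: fluorescence change ratio scaled 0% buffer, 100% R-L3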
(In general: A counterscreen serves to expose hits that act by an unwanted route or on another target.)

Assay [2] concerns the target Potassium voltage-gated channel subfamily KQT member 1 (Homo sapiens) (UniProt P51787). The assay can be described thus: enhancement of KCNQ1 channel thallium flux – FluxOR thallium flux, CHO cells, duplicates, confirmation (AID 493007;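 active = potentiation averaged over duplicate wells exceeding buffer-only control mean by more than 3 SD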;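 for outcome: cells depolarized by a potassium plus thallium sulfate stimulus after compound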). Conditions: KCNQ1 cell line, FluxOR thallium flux fluorescence, at 10 µM; active compounds read high, % of reference activator effect, buffer zero. An outline of the steps:
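material = CHO cells stably expressing the KCNQ1 potassium channel | repeats = duplicate wells per compound | measure = percent activation between buffer and R-L3 responses | signal = FluxOR thallium-flux fluorescence, kinetic read | schedule = FluxOR dye loading 90 min, compound exposure 20 min, room temperature | control set = buffer and R-L3 controls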

Assay [3] has as its target Potassium voltage-gated channel subfamily KQT member 2 (Rattus norvegicus) (UniProt O88943). The assay can be described thus: KCNQ2 thallium flux enhancement – KCNQ2-CHO-K1 cells, selectivity assay for KCNQ1 potentiator project (AID 493009).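 Note: assay conditions were tuned for KCNQ1 rather than KCNQ2 modulators; signal is max minus min fluorescence divided by baseline after thallium stimulus.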 Conditions: FluxOR thallium flux fluorescence, at 10 µM; active compounds read high, scaled: buffer 0, activator control 100.
The target of assay [4] is Potassium voltage-gated channel subfamily KQT member 1 (Homo sapiens) (UniProt P51787). The assay can be described thus: KCNQ1 activators by electrophysiology – IonWorks patch clamp, KCNQ1-CHO cells, orthogonal assay for KCNQ1 potentiator project, confirmation (AID 493184;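 active = current rise at least 3 SD above the untreated control mean in each of two repeat wells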;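 for current potentiation: percent change of the same well's current before compound addition so 0% = no change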). The following applies: automated patch clamp current, at 10 µM; active compounds read high. An outline of the steps: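 Assay system – CHO cells carrying KCNQ1 · Medium – pH 7.4 external bath · Probe or stimulus – depolarizing pulse to +40 mV from -90 mV · Compound dosing – one dose, 10 µM final · Measured by – automated perforated-patch electrophysiology · Measure – % potentiation of steady-state current relative to pre-compound · Repeats – two replicates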

Each structure is given as a SMILES string. Active and inactive are the calls of the source.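 Rule for the calls, unless noted: active = mean duplicate potentiation above the buffer control mean plus 5 SD of buffer wells; inactive = the rest.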

Potassium voltage-gated channel subfamily KQT member 2 (Rattus norvegicus), sequence (O88943 whole entry, looked up): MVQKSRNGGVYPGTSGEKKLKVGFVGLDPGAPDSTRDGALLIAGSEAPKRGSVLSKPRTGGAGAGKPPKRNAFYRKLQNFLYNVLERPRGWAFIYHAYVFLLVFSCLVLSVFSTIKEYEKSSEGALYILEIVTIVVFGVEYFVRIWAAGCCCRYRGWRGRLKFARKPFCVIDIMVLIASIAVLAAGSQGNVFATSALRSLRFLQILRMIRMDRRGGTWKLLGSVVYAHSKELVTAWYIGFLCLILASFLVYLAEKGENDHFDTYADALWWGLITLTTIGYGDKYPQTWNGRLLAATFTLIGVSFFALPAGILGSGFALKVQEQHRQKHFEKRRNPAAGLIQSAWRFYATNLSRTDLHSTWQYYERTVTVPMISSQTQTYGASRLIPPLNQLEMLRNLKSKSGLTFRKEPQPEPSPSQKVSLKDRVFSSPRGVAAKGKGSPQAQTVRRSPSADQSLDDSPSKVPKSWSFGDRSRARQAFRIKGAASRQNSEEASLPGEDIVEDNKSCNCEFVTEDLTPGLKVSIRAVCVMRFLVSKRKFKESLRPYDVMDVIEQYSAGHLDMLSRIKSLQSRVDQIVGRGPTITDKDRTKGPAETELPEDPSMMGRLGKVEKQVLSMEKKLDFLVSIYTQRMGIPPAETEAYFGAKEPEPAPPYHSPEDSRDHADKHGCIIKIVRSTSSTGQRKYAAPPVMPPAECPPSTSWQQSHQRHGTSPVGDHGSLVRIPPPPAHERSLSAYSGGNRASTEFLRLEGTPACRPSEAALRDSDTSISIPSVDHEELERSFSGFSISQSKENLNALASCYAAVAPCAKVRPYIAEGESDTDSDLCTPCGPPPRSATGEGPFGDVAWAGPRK
Potassium voltage-gated channel subfamily KQT member 1 (Homo sapiens), sequence (P51787 whole entry, looked up): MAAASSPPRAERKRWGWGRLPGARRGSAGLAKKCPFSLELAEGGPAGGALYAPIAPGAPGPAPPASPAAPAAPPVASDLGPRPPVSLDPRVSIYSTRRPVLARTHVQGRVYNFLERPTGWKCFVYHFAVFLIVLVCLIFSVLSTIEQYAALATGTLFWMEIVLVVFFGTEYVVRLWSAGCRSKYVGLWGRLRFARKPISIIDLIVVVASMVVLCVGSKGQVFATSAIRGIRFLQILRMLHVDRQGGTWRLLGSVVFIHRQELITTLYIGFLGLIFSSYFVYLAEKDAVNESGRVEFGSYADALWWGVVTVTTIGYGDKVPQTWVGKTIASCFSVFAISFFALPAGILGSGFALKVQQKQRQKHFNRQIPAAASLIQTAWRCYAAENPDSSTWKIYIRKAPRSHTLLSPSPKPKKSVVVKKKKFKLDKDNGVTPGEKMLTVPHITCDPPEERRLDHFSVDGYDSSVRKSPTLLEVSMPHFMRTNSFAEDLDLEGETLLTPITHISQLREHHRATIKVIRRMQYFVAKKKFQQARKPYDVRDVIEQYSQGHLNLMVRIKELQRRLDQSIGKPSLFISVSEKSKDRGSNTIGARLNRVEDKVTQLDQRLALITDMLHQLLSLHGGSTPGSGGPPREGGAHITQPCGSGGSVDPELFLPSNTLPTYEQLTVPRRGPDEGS

Turning to `CCc1nc2sc3c(=O)[nH]cnc3c2c2c1CSC(C)(C)C2`, the outcome in assay [1], in assay [2], in assay [3] and in assay [4] was inactive.
As for `COc1ccc(-c2nc3ccc(C(=O)NCC(OC)OC)cc3nc2-c2ccc(OC)c(OC)c2)cc1OC`, the result in assay [1], in assay [2], in assay [3] and in assay [4] was inactive.
`O=C(NC(=S)NC1CCCCC1)c1ccc(F)cc1`: the outcome in assay [1], in assay [2], in assay [3] and in assay [4] was inactive.
Regarding `CC1Cc2ccccc2N1C(=S)NC(=O)c1ccc(Cl)cc1Cl` (stereo not given), in assay [1], the activation was 214% (active). Moreover, the potentiation in assay [2] was 91.5% (active); in assay [3], 248% (active). The result in assay [4] was inactive.
Regarding `O=C(NC(=S)Nc1ccccc1N1CCCC1)c1ccc([N+](=O)[O-])cc1`, the activation in assay [1] is 161% (active). The potentiation in assay [2] was 100% (active); in assay [3], 218% (active). In addition, the outcome in assay [4] was inactive.
Turning to `O=C(CN1C(=O)COc2ccccc21)N(Cc1cccnc1)Cc1cccc(F)c1`, the result in assay [1], in assay [2], in assay [3] and in assay [4] was inactive.
Consider `COc1ccccc1C(=O)NNC(=O)C(=O)NC(C)(C)C`, for which, in assay [1], the activation is 185% (active). Besides, the potentiation in assay [2] was 68% (active); in assay [3], 246% (active). The outcome in assay [4] was inactive.
For `Cc1ccc(C(=O)CC(=O)COc2ccc(Cl)cc2C)cc1`, the outcome in assay [1] and in assay [4] was inactive. In addition, the results for the potentiation in assay [2] and in assay [3] were 180% (active) and 209% (active), respectively.
For `Fc1cccc2sc(Nc3nnc(-c4ccccc4)o3)nc12`, the activation in assay [1] is 531% (active). Moreover, the potentiation in assay [2] is 198% (active); in assay [3], 481% (active). Moreover, the outcome in assay [4] was inactive.
As for `CN(CC(=O)NCCc1ccc(F)cc1)Cc1cccc(Cl)c1`, the result in assay [1], in assay [2], in assay [3] and in assay [4] was inactive.
As to `COc1cc(CN2CCN(c3cccc(Cl)c3)CC2)cc(OC)c1OC`, the outcome in assay [1], in assay [2], in assay [3] and in assay [4] was inactive.
On to `CC(Sc1nnnn1-c1ccc(O)cc1)C(=O)NC1CCCCC1C` (stereo not given), for which the outcome in assay [1], in assay [2], in assay [3] and in assay [4] was inactive.
For the compound `COc1ccc(C(=O)CSc2nnc(CNC(=O)c3ccc(OC)cc3)n2C)cc1`, the outcome in assay [1], in assay [3] and in assay [4] was inactive. Besides, in assay [2], the potentiation was 21% (active).
Turning to `O=C(Nc1cccc(NC(=O)c2c(F)cccc2F)n1)c1c(F)cccc1F`, the outcome in assay [1], in assay [2], in assay [3] and in assay [4] was inactive.
`COc1ccc(/C=C2\SC(=S)N(NS(=O)(=O)c3ccc(C)cc3)C2=O)c(OC)c1`: the activation in assay [1] is 138% (active). Also, the potentiation in assay [2] is 77.5% (active); in assay [3], 261% (active). In addition, the current potentiation in assay [4] is 20.6% (active).
Take `CC(C)CN=Cc1c(O)c([N+](=O)[O-])cc2oc3c(c12)CCCC3`: the result in assay [1], in assay [2], in assay [3] and in assay [4] was inactive.
As to `COc1ccc(-c2nc(=S)c3ccc4ccccc4c3[nH]2)cc1`, the activation in assay [1] was 207% (active). The potentiation was 83.5% (active) in assay [2] and 180% (active) in assay [3]. In addition, in assay [4], the outcome was inactive.
Regarding `COc1ccc(C(=O)c2cc([N+](=O)[O-])ccc2N2CCOCC2)cc1`, the result in assay [1], in assay [2], in assay [3] and in assay [4] was inactive.
For `Cc1cc(C(c2cc(C)c(N)c(C)c2)c2ccco2)cc(C)c1N`, the activation in assay [1] was 189% (active). Further, the potentiation in assay [2] is 138% (active); in assay [3], 224% (active). Also, the outcome in assay [4] was inactive.
Consider `CC(C)(C)c1cc(C(=O)NNC(=O)c2ccc(Cl)cc2)no1`, for which, in assay [1], the activation is 200% (active). For the same compound, the potentiation is 86.5% (active) in assay [2] and 257% (active) in assay [3]. Besides, in assay [4], the outcome was inactive.
Take `O=C1Nc2cc(C(=O)NCCCN3CCOCC3)ccc2S/C1=C/c1cccc(Cl)c1`: the outcome in assay [1], in assay [2], in assay [3] and in assay [4] was inactive.
As to `COCCN(Cc1cc2cc3c(cc2nc1Cl)OCO3)C(=O)c1ccc(C)cc1`, the outcome in assay [1], in assay [2], in assay [3] and in assay [4] was inactive.
On to `COc1ccc(NC(=O)C(=O)NNC(=O)c2cccs2)cc1`, for which the activation in assay [1] is 177% (active). The potentiation is 24.5% (active) in assay [2] and 187% (active) in assay [3]. The result in assay [4] was inactive.
On to `CCOC(=O)C1CCN(C(=O)COc2cc(C)c(Br)c(C)c2)CC1`, for which the result in assay [1], in assay [2], in assay [3] and in assay [4] was inactive.
As for `CCC(C(=O)OCC(=O)NC(=O)NC(C)(C)C)c1ccccc1` (stereo not given), the outcome in assay [1], in assay [2], in assay [3] and in assay [4] was inactive.
In the case of `O=C(CSc1nc2cc(Cl)ccc2s1)c1cc2ccccc2o1`, the result in assay [1], in assay [2], in assay [3] and in assay [4] was inactive.
With `Cc1nn(CC(=O)NC(C)c2ccccc2)c(=O)c2ccccc12` (stereo not given), the activation in assay [1] is 150% (active). Besides, the potentiation in assay [2] is 85.5% (active); in assay [3] it was 172% (active). In addition, the outcome in assay [4] was inactive.
Turning to `O=C(NNC(=S)NC(=O)c1sc2ccccc2c1Cl)c1ccc(Cl)cc1`, the activation in assay [1] is 320% (active). The potentiation in assay [2] is 168% (active); in assay [3] it was 319% (active). The result in assay [4] was inactive.
Regarding `CC(C)c1ccc(/C=N/n2c(COc3ccccc3)n[nH]c2=S)cc1`, the activation in assay [1] was 190% (active). The results for the potentiation in assay [2] and in assay [3] were 512% (active) and 503% (active), respectively. Moreover, the result in assay [4] was inactive.
Consider `Cc1ccc(OCCN2C(=O)c3ccccc3C2=O)c([N+](=O)[O-])c1`, for which the outcome in assay [1], in assay [2], in assay [3] and in assay [4] was inactive.

(Values after PubChem BioAssay.)
